Data taken from ChEMBL document CHEMBL4145680, “Tau-Centric Multitarget Approach for Alzheimer's Disease: Development of First-in-Class Dual Glycogen Synthase Kinase 3β and Tau-Aggregation Inhibitors” (J Med Chem, 2018).
Active and inactive are the calls of the source.

What was measured:
[1] = biological target: CDC7/DBF4 (Cell division cycle 7-related protein kinase/Activator of S phase kinase) (Homo sapiens) (UniProt Q9UBU7+O00311); assay: Inhibition of CDC7/Dbf4 (unknown origin) at 10 uM incubated for 60 mins by Kinase-Glo assay; format: protein-complex assay; conditions: in the assay text read “ADP-Glo assay” for “Kinase-Glo assay”
Method in brief: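 CDC7/DBF4 enzyme, 25 ng/well, with 10 µM ATP (final) and PDKtide substrate. Incubated 60 min at room temperature. ADP-Glo reagent added for 40 min, then detection reagent for 30 min, and luminescence read. Inhibition calculated relative to the no-inhibitor maximum.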

[2] = biological target: T1, Glycogen synthase kinase-3 beta (Homo sapiens, UniProt P49841); assay: Inhibition of GSK3beta (unknown origin) using GS-2 peptide substrate incubated for 30 mins by kinase-Glo luminescent assay
Method in brief: (§1)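 Human recombinant GSK-3β, 20 ng, in 50 mM HEPES pH 7.5 with 1 mM EDTA, 1 mM EGTA and Mg acetate. Incubated 30 min at 30 °C, then Kinase-Glo luminescence read after 10 min. Activity scaled between no-inhibitor and full-inhibition reference controls.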
Target sequence in this assay (P49841 whole entry): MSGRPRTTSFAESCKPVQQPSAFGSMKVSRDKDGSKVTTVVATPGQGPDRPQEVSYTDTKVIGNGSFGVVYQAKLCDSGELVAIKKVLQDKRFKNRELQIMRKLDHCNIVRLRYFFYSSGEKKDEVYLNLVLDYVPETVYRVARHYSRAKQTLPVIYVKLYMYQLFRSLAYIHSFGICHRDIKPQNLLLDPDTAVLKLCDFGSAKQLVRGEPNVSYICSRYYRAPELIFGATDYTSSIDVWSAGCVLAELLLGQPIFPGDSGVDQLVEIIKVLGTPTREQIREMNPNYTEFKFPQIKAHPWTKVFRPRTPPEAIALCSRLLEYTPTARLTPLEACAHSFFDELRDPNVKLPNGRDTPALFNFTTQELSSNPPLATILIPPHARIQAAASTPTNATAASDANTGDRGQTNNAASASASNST

[3] = biological target: T1, Glycogen synthase kinase-3 beta; assay: Reversible inhibition of GSK3beta (unknown origin) pre-incubated for 30 mins followed by 100 fold dilution into buffer containing ULight-GS (Ser641/pSer657) peptide substrate and cofactors by TR-FRET assay based jump-dilution assay
Target sequence in this assay (P49841 whole entry, looked up): as the sequence (P49841 whole entry) above

[4] = Inhibition of AcPHF6 peptide aggregation in pH 7.4 phosphate buffer at 20 uM by CD Spectroscopy
[5] = biological target: T1, Glycogen synthase kinase-3 beta; assay: Competitive inhibition of GSK3beta (unknown origin) at 10 uM using fixed level of GS-2 peptide substrate and varying ATP levels incubated for 30 mins by kinase-Glo luminescent assay
Method in brief: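 Human recombinant GSK-3β, 20 ng per reaction, in HEPES pH 7.5 buffer with EDTA, EGTA and Mg acetate. GS-2 prephosphorylated peptide held at 25 µM; ATP varied from 1 to 50 µM along with inhibitor level. 30 min at 30 °C, then Kinase-Glo luminescence read after 10 min. Lineweaver–Burk double-reciprocal analysis; means of two experiments, each run in triplicate.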
Target sequence in this assay (P49841 whole entry, looked up): as the sequence (P49841 whole entry) above

[6] = test system: Cerebellar granule neurone; assay: Neurotoxicity in rat primary cerebellar granule neurons assessed as reduction in cell viability at 50 uM incubated for 24 hrs by MTT assay; format: toxicity
Method in brief: (§2)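 Cerebellar granule neurons from 7-day-old rat pups, plated on poly-L-lysine at 3 × 10^5 cells/well in BME with FBS and 25 mM KCl. Cytosine arabinoside 10 µM added at 16 h. At 7 days in vitro, switched to serum-free BME with 25 mM KCl and treated 24 h at 0, 5, 25 or 50 µM. MTT 0.1 mg/mL for 20 min at 37 °C, A570. Mean ± SE of ≥3 experiments in triplicate, as % of control.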

[7] = biological target: T1, Glycogen synthase kinase-3 beta; assay: Inhibition of GSK3beta (unknown origin) pre-incubated for 30 mins followed by ULight-GS (Ser641/pSer657) peptide substrate addition and measured after 1 hr by TR-FRET assay
Target sequence in this assay (P49841 whole entry): as above

[8] = biological target: Microtubule-associated protein tau (Homo sapiens) (UniProt P10636); assay: Inhibition of heparin-induced full-length 2N4R tau self aggregation (unknown origin) assessed as reduction in formed aggregates level at 10 uM by ThT fluorescence assay based RT-QuIC analysis
Method in brief: (§3)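 Full-length 2N4R tau 20 µM with heparin 0.02 mg/mL, 0.5 mM DTT and 10 µM ThT in PBS, ±10 µM compound; 1% DMSO control. Cycled 1 min shaking at 600 rpm and 1 min rest at 42 °C. ThT read every 2 min (ex 450, em 480 nm).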

[9] = biological target: Casein kinase I isoform epsilon (Homo sapiens) (UniProt P49674); assay: Inhibition of human recombinant CK1epsilon at 10 uM incubated for 60 mins by Kinase-Glo assay
Method in brief: (§4)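 Human recombinant CK1δ or CK1ε, 16 ng, in 50 mM HEPES pH 7.5 with 10 mM MgCl2, 1 mM EGTA and Brij-35. Substrate 0.1% casein with 4 µM ATP; compound diluted to 10 µM before addition, DMSO ≤1%. Incubated 60 min at 30 °C, then Kinase-Glo luminescence read. Inhibition relative to no-inhibitor activity; mean of two experiments.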

[10] = biological target: Casein kinase I isoform delta (Homo sapiens) (UniProt P48730); assay: Inhibition of human recombinant CK1delta at 10 uM incubated for 60 mins by Kinase-Glo assay; method in brief: as §4
[11] = Hepatotoxicity in human HepG2 cells assessed as reduction in cell viability at 5 to 50 uM incubated for 24 hrs by MTT assay; format: toxicity, cell-based; conditions: hepg2, 24 h
Method in brief: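 HepG2 cells grown in DMEM with 10% FBS at 37 °C, 5% CO2, seeded at 0.5 × 10^5 cells/well and left 24 h. Exposed in serum-free DMEM for 24 h (concentrations listed as 0, 10, 25, 50 µM; elsewhere 0, 5, 25, 50 µM). MTT 0.1 mg/mL for 10 min at 37 °C in the dark. Formazan dissolved in Tris/Triton X-100, A570. Mean ± SE of ≥3 experiments in triplicate; reported as % of control.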

[12] = biological target: T1, Glycogen synthase kinase-3 beta; assay: Inhibition of GSK3beta (unknown origin) at 10 uM
Method in brief: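 Human recombinant GSK-3β (20 ng) with 25 µM GS-2 prephosphorylated peptide and 1 µM ATP in 50 mM HEPES pH 7.5, 1 mM EDTA, 1 mM EGTA, Mg acetate. DMSO at most 1%. 30 min at 30 °C; reaction stopped with Kinase-Glo, luminescence read after 10 min. Activity scaled between no inhibitor and full inhibition by a reference inhibitor.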
Target sequence in this assay (P49841 whole entry, looked up): as the sequence (P49841 whole entry) above

[13] = biological target: Microtubule-associated protein tau (Homo sapiens) (UniProt P10636); assay: Inhibition of heparin-induced full-length 2N4R tau self aggregation (unknown origin) assessed as induction of delay in aggregation at 10 uM by ThT fluorescence assay based RT-QuIC analysis; method in brief: as §3
[14] = Inhibition of AcPHF6 peptide aggregation in pH 7.4 phosphate buffer at 10 uM by atomic force microscopy
Method in brief: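 AcPHF6 500 µM in water diluted to 50 µM in 50 mM phosphate pH 7.4, ±10 µM compound, no ThT. Incubated 80 min at 25 °C with 10 s shaking at 400 rpm each minute. Ultrafiltered (30 kDa cut-off), buffer exchanged to water, and the retained high-MW fraction adsorbed on mica. Imaged by PeakForce tapping-mode AFM.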

[15] = test system: Cerebellar granule neurone; assay: Neurotoxicity in rat primary cerebellar granule neurons assessed as reduction in cell viability at 5 to 25 uM incubated for 24 hrs by MTT assay; format: toxicity; method in brief: as §2
[16] = biological target: T1, Glycogen synthase kinase-3 beta; assay: Inhibition of okadaic acid-induced GSK-3beta-mediated tau hyperphosphorylation in human SH-SY5Y cells assessed as increase in cell viability pre-incubated for 1 hr before okadaic acid stimulation for 24 hrs by MTT assay; format: cell-based
Method in brief: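 SH-SY5Y cells grown in DMEM with 10% FBS, seeded at 60000 per well and used 48 h later. Compound given 1 h before 30nM okadaic acid, then 24 h incubation. Viability by MTT, 0.5mg/mL for at least 4 h, formazan dissolved in DMSO, absorbance at 595 nm. Expressed relative to control (=100); n=6 from three independent experiments.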
Target sequence in this assay (P49841 whole entry, looked up): as the sequence (P49841 whole entry) above

[17] = Permeability in pH 7.4 PBS incubated for 2.5 hrs by PAMPA-BBB assay; format: ADME; conditions: read-out: permeability
Method in brief: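 PAMPA-BBB: donor filter coated with porcine brain lipid in dodecane (20 mg/mL). Compounds in PBS pH 7.4/EtOH 70:30, acceptor filled with the same. Sandwich incubated 2.5 h at 25 °C, then donor and acceptor concentrations measured by UV at 3–5 wavelengths, 3 wells, two runs. Ten reference drugs included for validation.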

[18] = Inhibition of tau K18 fragment peptide aggregation assessed as reduction in […] self aggregation at 1 to 10 uM measured every 15 mins by ThT fluorescence assay based RT-QuIC analysis
Method in brief: (§5)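 Tau K18 21 µM with heparin 0.015 mg/mL, 0.1 mM DTT and 10 µM ThT in PBS, with compound at 1, 5 or 10 µM or 1% DMSO; triplicate. Cycled 1 min shaking at 300 rpm and 14 min rest at 37 °C. ThT read every 15 min (ex 450, em 480 nm). Inhibition from mean plateau fluorescence.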

[19] = Inhibition of tau K18 fragment peptide aggregation assessed as induction of delay in […] self aggregation at 1 to 10 uM measured every 15 mins by ThT fluorescence assay based RT-QuIC analysis; method in brief: as §5
[20] = biological target: T1, Glycogen synthase kinase-3 beta; assay: Inhibition of GSK3beta (unknown origin) at 10 uM using GS-2 peptide substrate incubated for 30 mins by kinase-Glo luminescent assay
Method in brief: as §1, with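 “acetate. Substrate prephosphorylated GS-2 peptide 25 µM with 1 µM ATP; DMSO ≤1%.” for “acetate.”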
Target sequence in this assay (P49841 whole entry, looked up): as the sequence (P49841 whole entry) above

Chain of Microtubule-associated protein tau (Homo sapiens) (P10636 whole entry): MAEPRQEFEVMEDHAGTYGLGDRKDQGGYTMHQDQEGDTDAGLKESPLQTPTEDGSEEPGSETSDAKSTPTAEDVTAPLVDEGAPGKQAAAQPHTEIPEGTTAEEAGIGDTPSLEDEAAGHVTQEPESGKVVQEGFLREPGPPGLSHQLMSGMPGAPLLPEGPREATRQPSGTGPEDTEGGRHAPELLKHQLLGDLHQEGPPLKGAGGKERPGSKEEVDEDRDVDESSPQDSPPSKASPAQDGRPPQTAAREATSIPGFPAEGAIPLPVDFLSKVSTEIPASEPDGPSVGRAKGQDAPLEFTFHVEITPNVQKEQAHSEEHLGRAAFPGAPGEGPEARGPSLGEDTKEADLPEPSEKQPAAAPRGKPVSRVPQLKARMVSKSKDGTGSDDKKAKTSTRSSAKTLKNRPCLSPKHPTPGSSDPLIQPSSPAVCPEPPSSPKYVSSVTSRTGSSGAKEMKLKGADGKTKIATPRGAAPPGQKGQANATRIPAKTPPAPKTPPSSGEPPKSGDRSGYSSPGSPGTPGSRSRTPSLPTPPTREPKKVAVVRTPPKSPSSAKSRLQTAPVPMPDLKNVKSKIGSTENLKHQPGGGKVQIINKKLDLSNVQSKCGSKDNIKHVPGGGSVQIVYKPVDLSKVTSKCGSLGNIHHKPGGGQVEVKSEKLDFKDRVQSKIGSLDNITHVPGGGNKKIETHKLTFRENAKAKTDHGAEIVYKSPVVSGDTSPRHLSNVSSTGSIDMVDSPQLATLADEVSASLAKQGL
Chain of CDC7/DBF4 (Cell division cycle 7-related protein kinase/Activator of S phase kinase) (Homo sapiens) (O00311 whole entry, looked up): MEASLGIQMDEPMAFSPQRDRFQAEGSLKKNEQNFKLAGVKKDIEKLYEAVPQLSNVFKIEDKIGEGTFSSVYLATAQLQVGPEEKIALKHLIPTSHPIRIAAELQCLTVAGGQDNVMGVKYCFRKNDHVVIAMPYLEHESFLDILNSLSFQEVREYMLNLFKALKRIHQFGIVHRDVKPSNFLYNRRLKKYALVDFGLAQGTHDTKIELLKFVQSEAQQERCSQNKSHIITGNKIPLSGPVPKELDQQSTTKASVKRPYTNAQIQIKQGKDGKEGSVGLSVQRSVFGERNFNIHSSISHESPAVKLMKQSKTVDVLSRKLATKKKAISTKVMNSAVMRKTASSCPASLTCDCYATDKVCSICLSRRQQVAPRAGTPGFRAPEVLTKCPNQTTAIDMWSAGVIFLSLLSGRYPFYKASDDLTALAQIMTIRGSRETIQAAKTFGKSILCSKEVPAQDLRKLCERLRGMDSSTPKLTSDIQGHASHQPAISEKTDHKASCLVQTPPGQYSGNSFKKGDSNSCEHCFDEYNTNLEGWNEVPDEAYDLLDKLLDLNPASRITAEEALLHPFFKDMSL
Chain of CDC7/DBF4 (Cell division cycle 7-related protein kinase/Activator of S phase kinase) (Homo sapiens) (Q9UBU7 whole entry, looked up): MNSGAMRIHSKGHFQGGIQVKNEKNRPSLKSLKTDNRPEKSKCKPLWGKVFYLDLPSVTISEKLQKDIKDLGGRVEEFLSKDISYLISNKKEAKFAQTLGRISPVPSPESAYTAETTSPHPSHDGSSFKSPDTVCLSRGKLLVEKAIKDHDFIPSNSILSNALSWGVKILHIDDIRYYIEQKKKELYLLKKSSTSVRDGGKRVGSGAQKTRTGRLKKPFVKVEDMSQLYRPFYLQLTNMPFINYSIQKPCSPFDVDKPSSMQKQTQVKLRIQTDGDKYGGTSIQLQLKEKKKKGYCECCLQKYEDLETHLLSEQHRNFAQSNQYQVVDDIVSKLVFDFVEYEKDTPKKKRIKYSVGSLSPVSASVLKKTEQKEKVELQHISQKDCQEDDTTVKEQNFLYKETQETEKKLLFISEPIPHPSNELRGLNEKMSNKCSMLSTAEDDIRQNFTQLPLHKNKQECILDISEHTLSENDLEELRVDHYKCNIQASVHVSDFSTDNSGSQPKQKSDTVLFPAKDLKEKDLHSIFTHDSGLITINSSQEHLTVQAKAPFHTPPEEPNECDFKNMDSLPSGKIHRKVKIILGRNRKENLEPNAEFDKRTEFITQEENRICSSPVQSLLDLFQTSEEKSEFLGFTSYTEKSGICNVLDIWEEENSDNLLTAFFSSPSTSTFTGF
Chain of Casein kinase I isoform epsilon (Homo sapiens) (P49674 whole entry, looked up, canonical isoform): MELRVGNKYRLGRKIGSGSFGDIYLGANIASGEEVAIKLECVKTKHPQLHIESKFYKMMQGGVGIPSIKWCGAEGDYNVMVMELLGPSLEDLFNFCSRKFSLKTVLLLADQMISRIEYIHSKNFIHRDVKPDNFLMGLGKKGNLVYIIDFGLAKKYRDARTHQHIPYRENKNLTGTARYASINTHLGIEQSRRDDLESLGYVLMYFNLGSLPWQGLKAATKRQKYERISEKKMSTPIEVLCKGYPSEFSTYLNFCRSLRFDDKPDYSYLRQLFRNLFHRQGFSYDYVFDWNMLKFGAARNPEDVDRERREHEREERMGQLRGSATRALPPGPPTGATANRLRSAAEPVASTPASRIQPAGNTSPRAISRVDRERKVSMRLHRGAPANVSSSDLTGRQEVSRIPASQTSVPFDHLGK
Chain of Casein kinase I isoform delta (Homo sapiens) (P48730 whole entry, looked up, canonical isoform): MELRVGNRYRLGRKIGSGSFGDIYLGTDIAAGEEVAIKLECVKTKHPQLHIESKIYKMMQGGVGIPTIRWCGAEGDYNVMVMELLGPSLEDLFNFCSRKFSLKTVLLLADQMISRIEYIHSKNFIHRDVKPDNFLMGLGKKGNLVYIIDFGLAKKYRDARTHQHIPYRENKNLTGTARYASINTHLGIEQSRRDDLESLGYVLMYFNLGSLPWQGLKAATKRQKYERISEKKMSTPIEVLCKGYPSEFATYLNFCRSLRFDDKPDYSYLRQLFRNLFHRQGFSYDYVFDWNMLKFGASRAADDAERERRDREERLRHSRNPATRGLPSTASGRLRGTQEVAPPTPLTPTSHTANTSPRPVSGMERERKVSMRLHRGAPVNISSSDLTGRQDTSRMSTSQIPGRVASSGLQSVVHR

**Q.** What does the source list for COc1ccc2c(c1)c(/C=C1\SC(=O)NC1=O)cn2C?
**A.** inhibition [1]: inactive; IC50 [2]: 0.89 µM; inhibition [3]: Active; inhibition [4]: Active; inhibition [5]: Active; Activity [6]: Toxic; IC50 [7]: 5.5 µM; inhibition [8]: 30%; inhibition [9]: inactive; inhibition [10]: inactive; Activity [11]: Non-Toxic; inhibition [12]: 100%; inhibition [13]: inactive; inhibition [14]: Active; Activity [15]: Non-Toxic; inhibition [16]: Active; Papp at 2.5 h [17]: > 3.07 ×10⁻⁶ cm/s; inhibition [18]: 35%; inhibition [19]: Active; inhibition [20]: > 50%
